Results collected from several papers.
Compare with care: the assays were run in different laboratories.
PFF0160c: Dihydroorotate dehydrogenase (quinone), mitochondrial (PFF0160c, Plasmodium falciparum, UniProt Q08210)
HTR2A: 5-hydroxytryptamine receptor 2A (HTR2A, Homo sapiens, UniProt P28223)

| Compound | target | effect on | mode | technique | IC50 [µM] |
| --- | --- | --- | --- | --- | --- |
| Cn1nc2c(=O)n(C3CC3)cnc2c1[C@](O)(c1ccc(C(F)(F)F)c(C#N)c1)C(F)(F)F | PFF0160c | enzyme activity | inhibitor | – | 0.0126 |
| Cc1nc(Nc2ccc(CC(=O)O)cc2)nc(Nc2ccc(F)c(C(F)(F)F)c2)c1C | cGMP-specific 3',5'-cyclic phosphodiesterase (PDE5A, Homo sapiens, UniProt O76074) | enzyme activity | inhibitor | FP | ~1.5 |
| CCn1cnc2c([C@@](O)(CC)c3ccc(C(F)(F)F)nc3)n(C)nc2c1=O | PFF0160c | enzyme activity | inhibitor | – | 0.056 |
| Cn1nccc1[C@]1(CNC(=O)c2ccc(F)c(F)c2-c2ccc(C(F)(F)F)cc2)NC(=O)NC1=O | Mucosa-associated lymphoid tissue lymphoma translocation protein 1 (MALT1, Homo sapiens, UniProt Q9UDY8) | enzyme activity | inhibitor | – | > 100 |
| CC(C)N(CCc1c[nH]c2cccc(OC(=O)CCCC(=O)O)c12)C(C)C | HTR2A | ligand displacement | – | radioligand | 5.7 |
| CNC(=O)c1ccc(-c2cnn3ccc(C(=O)N(C)c4ccc(Cl)c(C(=O)O)c4)cc23)cc1 | Thromboxane A2 receptor (TBXA2R, Homo sapiens, UniProt P21731) | cell-free assay | – | – | > 30 |
| Oc1ccc(C2=CCN(CC3CC34CC4)CC2)cc1 (stereo not shown) | HTR2A | calcium signal | antagonist | – | 6.23 |
| COC(=O)c1cc(N(C)C(=O)c2ccn3ncc(-c4ccc(C(=O)O)cc4)c3c2)ccc1Cl | Serine/threonine-protein kinase WNK1 (WNK1, Homo sapiens, UniProt Q9H4A3) | enzyme activity | inhibitor | – | > 30 |
| Cn1nc2c(=O)n(C3CC3)ccc2c1[C@](O)(c1ccc(C(F)(F)F)c(C#N)c1)C1CC1 | PFF0160c | enzyme activity | inhibitor | – | 0.02 |
| COc1ccc(COCCN(C)C(C)Cc2ccc(O)cc2)cc1 (stereo not shown) | HTR2A | calcium signal | antagonist | – | 16.9 |
